Compounds with a hit are over-represented: about 1.8% of the library has one in this group of screens.
Autophagy mod: alters autophagy in cells. MEF GFP-LC3 puncta imaging; test concentration mostly 10 µM. calls only at 10 µM (by protocol). actives 0.98% (n = 190,000). AID 463193;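 active = percentage of spot-positive cells more than 3 SD above its plate mean, without a fluorescence outlier flag or 80% toxicity; inconclusive = no clear call, values can overlap the other calls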;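 also: spot-positive cell cutoff set from DMSO-treated cells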
MDM2 E3 inh: blocks human Mdm2 ubiquitin ligase activity. cell-based MDM2 ubiquitination luciferase reporter, 2 h; 0 = plate control, 100 = twice control, blank-subtracted. actives 0.11% (n = 210,000). Q00987. AID 1230. signal enhancement, % at 5 µM;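 active = signal enhancement of 30% or more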;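 also: luminescence tracks abundance of the self-degrading MDM2-luciferase fusion protein; higher signal means inhibition of MDM2 E3 ligase activity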
Target sequence (Q00987 whole entry, looked up, the tested form may be a part): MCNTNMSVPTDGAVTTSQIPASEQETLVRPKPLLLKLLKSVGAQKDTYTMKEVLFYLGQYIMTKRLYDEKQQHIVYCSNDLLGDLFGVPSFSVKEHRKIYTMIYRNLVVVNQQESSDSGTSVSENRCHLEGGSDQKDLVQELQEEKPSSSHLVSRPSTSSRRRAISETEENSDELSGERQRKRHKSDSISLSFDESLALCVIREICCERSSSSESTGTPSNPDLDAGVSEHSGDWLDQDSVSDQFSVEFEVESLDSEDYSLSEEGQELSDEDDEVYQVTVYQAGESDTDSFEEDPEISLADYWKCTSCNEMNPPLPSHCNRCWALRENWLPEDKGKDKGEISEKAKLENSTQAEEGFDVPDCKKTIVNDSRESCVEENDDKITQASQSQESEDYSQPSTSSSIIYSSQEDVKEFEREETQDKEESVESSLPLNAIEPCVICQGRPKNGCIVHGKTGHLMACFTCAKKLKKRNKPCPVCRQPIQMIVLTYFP
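test system = mammalian cells stably expressing self-ubiquitinating, self-degrading MDM2 E3–luciferase fusion | quantity = 2000 cells/well | incubation = cell settling 4 h, compound treatment 2 h, both 37 °C | signal = luminescence with SteadyLite reagent, 15 min at room temperature | evaluation = % enhancement relative to plate controls after blank subtraction | benchmarks = plate controls and plate blanks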
TNF necrop inh: inhibitors of TNF-alpha induced necroptosis in Jurkat FADD-/- cells; activation (protection from cell death), % at 10 µM; Jurkat FADD-/- TNF necroptosis rescue, ATP luminescence, 24 h; 0 = TNF only, 100 = no-TNF cells; actives 0.068% (n = 220,000);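 active = activation, meaning protection from cell death, of at least 50% relative to plate controls; inactive = activation below 50%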;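 also: necroptosis triggered by 40 ng/mL TNF-alpha added together with compound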
Dynein cargo inh: dynein cargo transport inhibition; actives 0.47% (n = 220,000); 3617.4 mouse cells, GR-EGFP nuclear translocation imaging; test concentration mostly 20 µM; stimulated with dexamethasone, 1 µM; hits give low values; z-score, hits read low;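 active = plate z-score of nuclear minus cytoplasmic receptor signal below a set negative limit, without overly bright fluorescence or cell loss, cut at about -3.5 in these data, passing the limit was not always enough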;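 also: z-score of nuclear minus cytoplasmic ring GR-EGFP intensity difference per well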
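Buffer or medium – tet-free medium with charcoal-stripped serum · Signal – automated 10x imaging of fixed Hoechst-stained cells · Also added – dexamethasone agonist, 1.0 µM final, for 30 min · Incubation – induction 48 h, compound 1 h, agonist 30 min · Read-out – GR-EGFP nuclear translocation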
zVAD death inh: blocks zVAD induced death of L929 cells; AID 1377; actives 0.38% (n = 220,000); viability rescue, % at 10 µM; L929 zVAD necroptosis rescue, ATP luminescence, 24 h; with zVAD 60 µM;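 active = activation, scaled between plate controls, above about 75%, limit read from the data; inactive = activation under that limit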;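 also: 0% = zVAD with DMSO and 100% = DMSO alone without zVAD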
Dynein inh conf: dynein cargo transport inhibition, confirmation; shares compounds with Dynein cargo inh; 3617.4 GR-EGFP nuclear translocation imaging, dexamethasone-induced; calls only at 20 µM; actives 69% (n = 1,000); AID 463116;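 active = inhibition of receptor movement into the nucleus at or above a set limit in both runs, with normal cell brightness and cell count; inconclusive = limit reached in only one run, brightness and count normal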;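 also: dexamethasone at 1 µM final in well for 30 min; nuclear minus cytoplasmic GR-EGFP mean intensity difference in channel 2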
The depositor's hits bear a star; i = inactive; ? = inconclusive; · = not tested or not shown; + = active, no number.

SMILES	Autophagy mod	MDM2 E3 inh	TNF necrop inh	Dynein cargo inh	zVAD death inh	Dynein inh conf
CCOC(=O)C(C(=O)OCC)C(C(=O)OCC)N1CCOCC1 (stereo unspecified)	i	3	-6	-4.6*	1	+
COc1ccc(/C=C/C(=O)c2cc(Br)ccc2OC(=O)c2ccco2)cc1OC	i	6	1	-3.7*	·	+
S=C1NCN(C2CCCCC2)CN1c1ccccc1	·	-4	-1	0.28	0	·
COc1ccccc1NS(=O)(=O)c1cccc(NC(=O)c2nc3nc(C)cc(C)n3n2)c1	i	-9	-1	-0.26	-1	·
NC(=O)c1ccc(NC(=O)CSC2=Nc3ccccc3C3CC=NN23)cc1 (stereo unspecified)	i	-10	-5	-4.2*	1	i
O=C(Cn1ncc(Cl)c(Cl)c1=O)N1CCOCC1	i	-15	18	-4.2*	4	+
COC(=O)c1[nH]c(C)c(/C(O)=C2\C(=O)C(=O)N(CCN3CCOCC3)C2c2ccco2)c1C (stereo unspecified)	·	-7	1	0.71	0	·
Cc1ccccc1-n1nnnc1Sc1nnnn1-c1ccccc1	i	-14	-13	-5.1*	-1	+
CCOC(=O)C1CC(C)=C(C)CC1C(=O)O (stereo unspecified)	·	-2	-1	0.62	1	·
CCOn1c(=O)c(-c2ccc(OC)c(OC)c2)[n+]([O-])c2ccccc21	i	-5	-2	-3.7*	0	i
COc1ccc(S(=O)(=O)N2CCOCC2)cc1NC(=O)Cn1nnc2ccccc2c1=O	i	-6	0	-0.57	1	·
Cc1nn(C)cc1C(C)Nc1nc2nonc2nc1N1CCCCC1 (stereo unspecified)	i	19	1	-0.49	0	·
CC(NC(=O)c1ccccc1)C(=O)N/N=C/c1cccc([N+](=O)[O-])c1 (stereo unspecified)	i	-11	2	0.39	2	·
Cc1cc(S(=O)(=O)Nc2cc(C)c(O)c(C)c2)c(C)s1	i	-6	-3	-4*	0	i
Cc1[nH]c2ccccc2c(=O)c1C(=O)/C=C/c1ccccc1	·	-19	-13	-6*	71	+
CCCN=Cc1ccc(O)cc1	i	-13	-1	1.1	0	·
COc1ccc(C(=O)/C=C/C(=O)N(CC(=O)NC2CCCCC2)Cc2ccccc2OC)c(O)c1	i	6	-15	-4.5*	14	+
Cc1[nH]n(-c2ncc(-c3ccc(Cl)cc3)s2)c(=O)c1C(c1ccc(Cl)cc1)C(C#N)C#N (stereo unspecified)	i	7	0	-3.6*	1	+
COc1ccc(/C=C/C(=O)c2cc(F)ccc2OC(=O)c2ccccc2OC)cc1OC	i	-36	-9	-3.9*	-2	+
COc1cccc(/C=C/C(=O)c2cccc([N+](=O)[O-])c2)c1	i	-20	0	-4.5*	-1	+
COC(=O)c1cc([N+](=O)[O-])c(-n2cncn2)c([N+](=O)[O-])c1	i	-2	-10	-4.6*	33	+
O=C(CO/N=C/c1ccc2c(c1)OCO2)Nc1cccc(Br)c1	i	-9	2	0.22	0	·
O=C(O)CCN1C(=O)/C(=C\c2ccc(-c3nc4ccccc4s3)o2)SC1=S	i	-17	-1	-4	0	i
O=c1oc2c3c4c(cc2c(C(F)(F)F)c1CCN1CCOCC1)CCCN4CCC3	?	-9	1	-5.7*	0	+
O=C(c1ccccc1)c1cc([N+](=O)[O-])ccc1N1CCOCC1	i	-6	-2	-0.53	-1	·
SMILES	Autophagy mod	MDM2 E3 inh	TNF necrop inh	Dynein cargo inh	zVAD death inh	Dynein inh conf
Cc1nc2c(-c3ccc(F)cc3)cnn2c2c1CCC2	i	-8	0	-0.38	70	·
O=c1cnnc(N/N=C/C2CC=CCC2)[nH]1 (stereo unspecified)	i	-12	-1	0.004	1	·
Cc1ccc(-c2csc3nc(C)n(-n4c(C)ccc4C)c(=O)c23)o1	i	-9	0	-4*	17	i
CCC(C)NCCOc1ccccc1C (stereo unspecified)	i	-7	1	0.95	-1	·
O=c1cc(CSc2ccccc2)nc(-c2ccncc2)[nH]1	i	6	0	-0.73	2	·
COc1ccccc1OCCNC(=O)Nc1cc(F)c(F)cc1Cl	·	-10	7	-0.87	1	·
O=C(Cn1nnc2ccccc2c1=O)NCCc1ccccc1	i	-5	1	-0.077	0	·
CCn1c(=O)c([N+](=O)[O-])c(Cl)c2ccccc21	i	1	-7	-6.1*	28	+
COc1cc(/C=C2/C(=O)c3cccc([N+](=O)[O-])c3C2=O)c(Br)cc1O	i	-15	-8	-3.5*	1	i
CC1(C)CC(N=c2cc(-c3ccccc3)oc3ccc(Cl)cc23)CC(C)(C)N1	+	-19	-15	-3.5*	-3	i
COc1ccc(C(=O)/C=C/C(=O)N(CC(=O)NC2CCCCC2)CC2CCCO2)c(O)c1 (stereo unspecified)	+	-13	-14	-4.7	26	+
O=C(Cn1ncc(Cl)c(Cl)c1=O)N1CCN(Cc2ccccc2)CC1	i	22	-27	-5*	-3	+
Cc1ccc(NC(=O)COc2ccc(Br)cc2C)cc1	i	10	2	0.41	0	·
Cc1ccc(/C=C2\CCC3=C2OC(N)=C(C#N)C3c2ccc(C)cc2)cc1 (stereo unspecified)	+	2	-24	-9	1	i
COc1ccc([N+](=O)[O-])c(S(=O)(=O)c2ccc(Cl)cc2)n1	·	-14	-30	-4.9*	11	+
Cc1ccc2cc(CN(Cc3ccc4c(c3)OCO4)Cc3nnnn3Cc3ccco3)c(=O)[nH]c2c1C	i	-10	-2	0.57	-1	·
CC(=O)N(C(C)=O)c1c(C#N)c(C)n(-c2ccccc2)c1C(=O)c1ccccc1	i	-11	-3	0.67	0	·
Cc1cc(C)c(O)c(N)c1	i	2	-2	-0.68	0	·
Cc1ccc(-n2nnnc2C(Cl)(Cl)c2nnnn2-c2ccc(C)cc2)cc1	i	-11	-23	-4.6*	0	+
CCOc1ccc(C(=O)/C=C/c2cc(OC)c(OC)c(OC)c2)cc1	i	-13	-5	-4.2*	61	+
COC(=O)C1=C(C)N(Cc2ccc(C)cc2)C(=O)/C1=C\c1cc(OC)c(OC)c(OC)c1	i	0	3	-3.5*	1	+
O=C(OCn1ncc(Br)c(Br)c1=O)c1ccccc1Cl	i	14	-14	-1.4	44	·
CS(=O)(=O)N1CCN=C1SCc1ccc([N+](=O)[O-])cc1	i	-8	2	0.16	1	·
O=C(NCc1cccnc1)C(=O)NCC1OCCCN1S(=O)(=O)c1ccccc1 (stereo unspecified)	i	-7	0	1.2	0	·

Assay outcomes deposited in PubChem BioAssay by several laboratories.
